pIC50: −log10 of the molar value.
Legend:
[1] = Cytotoxicity against human SMMC-7221 cells assessed as reduction in cell viability after 48 hrs by MTS assay; assay type: functional, cell-based; details: SMMC-7221, 48 h
Outline: (§1)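 Cells (5 × 10^3 per well) were plated 12 h before treatment, then exposed continuously to compound for 48 h. MTS was added, with 1–4 h incubation at 37 °C and OD read at 490 nm. IC50 is the concentration cutting OD by 50% versus untreated cells, taken from dose–response curves. Values are the mean of three independent determinations.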

A549 = experiment: Cytotoxicity against human A549 cells assessed as reduction in cell viability after 48 hrs by MTS assay; assay type: functional, cell-based; details: A549, 48 h; outline: as §1
SW480 = experiment: Cytotoxicity against human SW480 cells assessed as reduction in cell viability after 48 hrs by MTS assay; assay type: functional, cell-based; details: SW480, 48 h; outline: as §1
MCF7 [2] = experiment: Cytotoxicity against human MCF7 cells assessed as reduction in cell viability after 48 hrs by MTS assay; assay type: functional, cell-based; details: MCF7, 48 h; outline: as §1
MCF7 [3] = experiment: Potency index, ratio of cisplatin IC50 to compound IC50 for cytotoxicity against human MCF7 cells by MTS assay; assay type: functional

| SMILES | pIC50 [1] | pIC50 (A549) | pIC50 (SW480) | pIC50 (MCF7 [2]) | Ratio IC50 (MCF7 [3]) |
| --- | --- | --- | --- | --- | --- |
| COc1ccc(C(=O)C[n+]2c(C)n(CCCN3C[C@@H]4Cc5ccccc5[C@@H]4c4cccc(OC)c43)c3ccccc32)cc1 | 5.88 | 5.44 | 5.90 | 6.40 | – |
| COc1ccc(C(=O)C[n+]2cn(CCCN3C[C@@H]4Cc5ccc(Br)cc5[C@@H]4c4cccc(OC)c43)c3cc(C)c(C)cc32)cc1.[Br-] | 6.05 | 5.82 | 5.85 | 6.46 | 56 |
| COc1ccc(C(=O)C[n+]2c(C)n(CCCN3C[C@@H]4Cc5ccc(Br)cc5[C@@H]4c4cccc(OC)c43)c3ccccc32)cc1 | 6.03 | 5.91 | 5.91 | 6.00 | – |
| COc1cc2c(cc1OC)[C@@H]1c3cccc(OC)c3N(CCCn3c[n+](Cc4ccc5ccccc5c4)c4cc(C)c(C)cc43)C[C@@H]1C2 | 5.74 | 5.23 | 5.79 | 5.83 | – |
| COc1cccc2c1N(C(=O)CCn1cnc3cc(C)c(C)cc31)C[C@@H]1Cc3ccccc3[C@H]21 | < 4.70 | < 4.70 | < 4.70 | < 4.70 | – |

From ChEMBL document CHEMBL4373640, “Synthesis and antitumor activity of aza-brazilan derivatives containing imidazolium salt pharmacophores” (Medchemcomm, 2019)
